These results are taken from ChEMBL document CHEMBL2346638, “Secondary amines containing one aromatic nitro group: preparation, nitrosation, sustained nitric oxide release, and the synergistic effects of released nitric oxide and an arginase inhibitor on vascular smooth muscle cell proliferation” (Bioorg Med Chem, 2013).

Molecules are shown by their SMILES. Calls of active or inactive are those of the source.

Test system in one data set: not listed separately
The experiment in a line: Induction of nitric oxide release in phosphate buffered saline up to 20 days by Griess reagent test. The note with it: buffer, 480 h. Type of data set: physicochemical. Also noted: concentration or dose not given beside the values. Put shortly: (§1)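 Nitrosated compound was stirred in 1X PBS at 0.0125 M (0.0250 M NO) at room temperature. Aliquots were taken hourly to 12 h, every 4 h to 24 h, every 8 h to 48 h, then every 24 h. Aliquots were centrifuged and triplicate supernatants mixed with Griess reagent for 5 min. Absorbance at 550 nm was plotted against time.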
On the technique in general: Griess reagent forms a coloured azo dye with nitrite.
On to `CCCCCCCCN(N=O)c1cccc(N(CCCCCCCC)N=O)c1[N+](=O)[O-]`, for which the Activity is listed as 2.13%.
Same read-out and setting: with `CCCCCCCCN(N=O)c1ccc([N+](=O)[O-])c(N(CCCCCCCC)N=O)c1` the figure was 2.63%.
Compound `CCCCCCCN(N=O)c1ccc([N+](=O)[O-])c(N(CCCCCCC)N=O)c1` displayed an Activity of 2.48%.
The same measure, in the same setting: with `CCCCCCN(N=O)c1cccc(N(CCCCCC)N=O)c1[N+](=O)[O-]` the figure was 1.85%; with `CCCCCCCN(N=O)c1cccc(N(CCCCCCC)N=O)c1[N+](=O)[O-]`, 2.02%.

Test system in the next data set: not listed separately
The experiment in a line: Nitrosation of the compound in glacial acetic acid/tetrahydrofuran after 5 to 8 hrs by IR spectroscopy analysis. Type of data set: physicochemical.
Details: not given
Turning to `CCCCCCCCN(N=O)c1ccc([N+](=O)[O-])c(N(CCCCCCCC)N=O)c1`, the Activity is given as 100%.
Compound `CCCCCCCN(N=O)c1ccc([N+](=O)[O-])c(N(CCCCCCC)N=O)c1` came in with an Activity of 100%.

For another data set, the system named is HASMC. Description: Antiproliferative activity against HASMC at 20 uM after 96 hrs by MTT assay in presence of S-2-amino-6-boronic acid. The note with it: Homo sapiens. Format: functional, cell-based. Put shortly: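 HASMCs were induced with LPS (50 µg/mL) and IFN-γ (50 ng/mL) for 6 h at 37 °C. Cytokines were removed and cells were treated with 5 mM ABH plus donor (20 µM) in SMC medium for 48 h at 37 °C. A second dose was added, followed by a further 48 h. Readout was MTT absorbance at 570 nm.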
A general note: Tetrazolium dyes change colour on reduction, which living cells bring about.
Consider `CCCCCCN(N=O)c1cccc(N(CCCCCC)N=O)c1[N+](=O)[O-]`, for which the inhibition entry is “Active”.

Test system in a further data set: not listed separately
The experiment in a line: Half life of the compound. Type of data set: physicochemical.
Details: not given
The method in brief: as §1
`CCCCCCCCN(N=O)c1cccc(N(CCCCCCCC)N=O)c1[N+](=O)[O-]` gave a half-life of 3.88 days.
Same read-out and setting: with `CCCCCCCCN(N=O)c1ccc([N+](=O)[O-])c(N(CCCCCCCC)N=O)c1` the figure was 3.46 days.
Same read-out and setting: with `CCCCCCCN(N=O)c1ccc([N+](=O)[O-])c(N(CCCCCCC)N=O)c1` the figure was 3.62 days.
The same measure, in the same setting: the figure for `CCCCCCN(N=O)c1cccc(N(CCCCCC)N=O)c1[N+](=O)[O-]` is 5.83 days.
Consider `CCCCCCCN(N=O)c1cccc(N(CCCCCCC)N=O)c1[N+](=O)[O-]`, for which the half-life was 5.25 days.

The test system of another data set is HASMC. Description: Antiproliferative activity against HASMC using calcein AM and ethidium homodimer-1 at 20 uM by LIVE/DEAD assay in presence of S-2-amino-6-boronic acid. Format: functional, cell-based. The note with it: Homo sapiens. Put shortly:
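HASMCs in black plates were induced with LPS/IFN-γ for 6 h, then given 20 µM donor plus 5 mM ABH for two 48 h periods. Detached cells were pelleted, washed and returned to their wells. Staining used ethidium homodimer-1 (0.5 µM) and calcein AM (0.25 µM) for 45 min at room temperature. Live cells were read at 495/530 nm and dead cells at 528/645 nm.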
Regarding `CCCCCCN(N=O)c1cccc(N(CCCCCC)N=O)c1[N+](=O)[O-]`, the inhibition result is “Active”.

Another data set has as its system HASMC. Description: Antiproliferative activity against HASMC using calcein AM and ethidium homodimer-1 at <= 20 uM by LIVE/DEAD assay. Type of data set: functional, cell-based. The note with it: Homo sapiens. The method in brief:
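HASMCs in black plates were exposed for 96 h to compound at 0.1–20 µM in medium with 1% DMSO. Floating dead cells were pelleted, washed in PBS and returned to their wells. Cells were stained with Eth-1 (0.5 µM) and calcein AM (0.25 µM) for 45 min at room temperature, then read at ex/em 495/530 and 528/645 nm. Triplicate; t-test versus vehicle.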
On to `CCCCCCCCN(N=O)c1cccc(N(CCCCCCCC)N=O)c1[N+](=O)[O-]`, for which the result was Active.
On the same count and under the same terms, with `CCCCCCCCN(N=O)c1ccc([N+](=O)[O-])c(N(CCCCCCCC)N=O)c1` the entry was “Active”; with `CCCCCCCN(N=O)c1ccc([N+](=O)[O-])c(N(CCCCCCC)N=O)c1`, “Active”; with `CCCCCCN(N=O)c1cccc(N(CCCCCC)N=O)c1[N+](=O)[O-]`, “Active”.
In the case of `CCCCCCCN(N=O)c1cccc(N(CCCCCCC)N=O)c1[N+](=O)[O-]`, the result was Active.

Test system in the next data set: not listed separately
The experiment in a line: Induction of nitric oxide release in phosphate buffered saline up to 20 days by Griess reagent test in presence of glutathione. Type of data set: physicochemical. The note with it: buffer, 480 h. The method in brief:
(§2)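 The same protocol was used in 1X PBS containing 5 mM reduced glutathione: donor at 0.0125 M, room temperature, timed aliquots over about 20 days. Supernatants were mixed with Griess reagent and absorbance read at 550 nm; no new calibration was needed.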
`CCCCCCCCN(N=O)c1cccc(N(CCCCCCCC)N=O)c1[N+](=O)[O-]`: the Activity was found to be 1.32%.

The next data set deals with HASMC. Description: Antiproliferative activity against HASMC at 20 uM after 96 hrs by MTT assay.
Details: not given
Format: functional, Homo sapiens. The method in brief:
(§3)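 Serum-starved HASMCs (3000–3500 cells/well) received compound in complete SMC medium (2% FBS) with 1% DMSO at 0.1, 1, 5, 10 or 20 µM for 48 h. Fresh medium was then added and cells grew a further 48 h (96 h total). MTT 4–6 h at 37 °C, solubilized, A570 as % of medium-only control; 1% DMSO vehicle; triplicate; t-test versus vehicle.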
In the case of `CCCCCCN(N=O)c1cccc(N(CCCCCC)N=O)c1[N+](=O)[O-]`, the Activity came out at 18%.

For another data set, the system named is HASMC. The experiment in a line: Induction of cell proliferation in HASMC at 0.1 to 5 uM after 96 hrs by MTT assay. Format: cell-based. The settings on record: human.
As for `CCCCCCCN(N=O)c1cccc(N(CCCCCCC)N=O)c1[N+](=O)[O-]`, the Activity entry is listed as “Toxic”.

Test system in a further data set: not listed separately
Description: Half life of the compound in presence of glutathione. Type of data set: physicochemical. The settings on record: gsh. The method in brief:
as §2
On to `CCCCCCCCN(N=O)c1cccc(N(CCCCCCCC)N=O)c1[N+](=O)[O-]`, for which the half-life is 5.12 days.

In the next data set the test system is HASMC. The experiment in a line: Induction of nitric oxide release in HASMC at 5 to 20 uM after 60 mins by DAF-FM DA assay. Format: functional, cell-based. The settings on record: Homo sapiens.
`CCCCCCCCN(N=O)c1cccc(N(CCCCCCCC)N=O)c1[N+](=O)[O-]`: the result was Active.
As for `CCCCCCCCN(N=O)c1ccc([N+](=O)[O-])c(N(CCCCCCCC)N=O)c1`, the result was Active.
On the same count and under the same terms, with `CCCCCCCN(N=O)c1ccc([N+](=O)[O-])c(N(CCCCCCC)N=O)c1` the entry was “Active”; with `CCCCCCN(N=O)c1cccc(N(CCCCCC)N=O)c1[N+](=O)[O-]`, “Active”; with `CCCCCCCN(N=O)c1cccc(N(CCCCCCC)N=O)c1[N+](=O)[O-]`, “inactive”.

Test system in a further data set: not listed separately
Description: Nitrosation of the compound in glacial acetic acid/tetrahydrofuran after 24 to 48 hrs by IR spectroscopy analysis. Type of data set: physicochemical.
Details: not given
`CCCCCCCCN(N=O)c1cccc(N(CCCCCCCC)N=O)c1[N+](=O)[O-]` gave an Activity of 100%.
The same measure, in the same setting: with `CCCCCCN(N=O)c1cccc(N(CCCCCC)N=O)c1[N+](=O)[O-]` the figure was 100%.
The same measure, in the same setting: the figure for `CCCCCCCN(N=O)c1cccc(N(CCCCCCC)N=O)c1[N+](=O)[O-]` is 100%.

In a further data set the test system is HASMC. The experiment in a line: Induction of nitric oxide release in HASMC at 20 uM after 60 mins by DAF-FM DA assay in presence of S-2-amino-6-boronic acid. Type of data set: functional, cell-based. The note with it: Homo sapiens. The method in brief: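 After LPS/IFN-γ induction (6 h), HASMCs were treated with 20 µM donor plus 5 mM ABH over 96 h. Cells were then loaded with DAF-FM DA (10 µM) for 60 min at room temperature in the dark, washed three times, left to de-esterify, and read at ex/em 495/515 nm.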
On to `CCCCCCN(N=O)c1cccc(N(CCCCCC)N=O)c1[N+](=O)[O-]`, for which the outcome was Active.

Test system in another data set: not listed separately
Description: Nitrosation of the compound in glacial acetic acid/tetrahydrofuran after 24 to 48 hrs by IR spectroscopy analysis in presence of glutathione. Format: physicochemical.
Details: not given
Consider `CCCCCCCCN(N=O)c1cccc(N(CCCCCCCC)N=O)c1[N+](=O)[O-]`, for which the Activity is 100%.

Another data set concerns HASMC. The experiment in a line: Antiproliferative activity against HASMC at <= 20 uM after 96 hrs by MTT assay. Type of data set: functional, cell-based. The settings on record: Homo sapiens. Put shortly:
as §3
In the case of `CCCCCCCCN(N=O)c1cccc(N(CCCCCCCC)N=O)c1[N+](=O)[O-]`, the result was Active.
Same read-out and setting: the entry for `CCCCCCCCN(N=O)c1ccc([N+](=O)[O-])c(N(CCCCCCCC)N=O)c1` is “Active”.
Regarding `CCCCCCCN(N=O)c1ccc([N+](=O)[O-])c(N(CCCCCCC)N=O)c1`, the result was Active.
Turning to `CCCCCCN(N=O)c1cccc(N(CCCCCC)N=O)c1[N+](=O)[O-]`, the outcome was Active.
On the same count and under the same terms, with `CCCCCCCN(N=O)c1cccc(N(CCCCCCC)N=O)c1[N+](=O)[O-]` the entry was “Active”.

Usually half-life stands for the time needed for the level to fall by half in the phase considered.
